ChEMBL document CHEMBL1138981, “Synthesis and SAR of 1,2-trans-(1-hydroxy-3-phenylprop-1-yl)cyclopentane carboxamide derivatives, a new class of sodium channel blockers” (Bioorg Med Chem Lett, 2006)
pIC50: −log10 of the molar value.

Experiments:
[1] = target: Sodium channel protein type 9 subunit alpha (Homo sapiens, UniProt Q15858); assay: Inhibition of peripheral nerve sodium channel NaV1.7
hERG (KCNH2) [2] = target: T1, hERG (KCNH2) (Homo sapiens, UniProt Q12809); assay: (§1) Displacement of [35S]-labeled MK499 from hERG at 10 uM; conditions: probe [35S]-MK499
T1 sequence (Q12809 whole entry): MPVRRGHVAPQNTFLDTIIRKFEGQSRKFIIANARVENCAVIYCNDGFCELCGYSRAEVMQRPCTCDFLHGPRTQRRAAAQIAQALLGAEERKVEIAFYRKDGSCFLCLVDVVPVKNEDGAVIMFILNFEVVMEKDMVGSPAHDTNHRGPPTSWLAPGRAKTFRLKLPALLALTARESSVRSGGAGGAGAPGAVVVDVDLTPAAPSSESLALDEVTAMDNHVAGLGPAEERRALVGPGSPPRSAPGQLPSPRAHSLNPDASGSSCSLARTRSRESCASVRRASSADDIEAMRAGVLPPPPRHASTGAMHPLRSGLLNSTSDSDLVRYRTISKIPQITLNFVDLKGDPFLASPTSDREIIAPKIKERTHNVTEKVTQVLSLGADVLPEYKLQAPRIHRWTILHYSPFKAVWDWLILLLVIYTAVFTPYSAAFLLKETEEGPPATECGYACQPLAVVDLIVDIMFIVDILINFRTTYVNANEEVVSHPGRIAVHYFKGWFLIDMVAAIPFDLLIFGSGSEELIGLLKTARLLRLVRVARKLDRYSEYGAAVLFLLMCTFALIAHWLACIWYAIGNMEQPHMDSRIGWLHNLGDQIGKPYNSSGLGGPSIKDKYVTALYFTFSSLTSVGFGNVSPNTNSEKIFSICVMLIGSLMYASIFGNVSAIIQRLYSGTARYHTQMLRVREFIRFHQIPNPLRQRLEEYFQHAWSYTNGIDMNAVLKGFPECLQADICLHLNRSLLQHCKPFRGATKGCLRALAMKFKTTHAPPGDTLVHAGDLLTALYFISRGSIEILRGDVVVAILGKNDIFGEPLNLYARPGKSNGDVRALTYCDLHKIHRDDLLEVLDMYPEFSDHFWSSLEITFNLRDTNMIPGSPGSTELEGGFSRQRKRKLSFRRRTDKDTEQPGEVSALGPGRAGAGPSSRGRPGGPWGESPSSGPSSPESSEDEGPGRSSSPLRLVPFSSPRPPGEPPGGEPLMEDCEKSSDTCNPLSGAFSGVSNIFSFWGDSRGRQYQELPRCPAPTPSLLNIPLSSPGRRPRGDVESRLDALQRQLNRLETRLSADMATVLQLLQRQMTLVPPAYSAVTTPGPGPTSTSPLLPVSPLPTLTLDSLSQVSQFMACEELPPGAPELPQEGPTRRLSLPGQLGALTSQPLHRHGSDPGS

Rattus norvegicus [3] = assay: AUC in rat at 2 mg/kg, po; type: ADME, organism-based, Plasma; design: dose 2 mg/kg, route oral; conditions: in vivo
[4] = (§2) Stability in human liver microsome after 1 hr; type: ADME, microsomes; conditions: liver microsomes, read-out: Stability
Rattus norvegicus [5] = assay: Anti-allodynic efficacy in rat chronic pain model at 3 mg/kg, po; type: ADME, organism-based; design: dose 3 mg/kg, route oral; conditions: in vivo
Outline: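 Chronic inflammatory pain induced in rats by intradermal injection of complete Freund's adjuvant (CFA). The read-out was reversal of CFA-induced allodynia after oral dosing.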

[6] = Plasma clearance in rat at 1 mg/kg, iv; type: ADME, organism-based; design: dose 1 mg/kg, route intravenous
[7] = (§3) Oral bioavailability in rat; type: ADME, organism-based; conditions: in vivo
[8] = (§4) Half life in rat at 1 mg/kg, iv; type: ADME, organism-based; design: dose 1 mg/kg, route intravenous; conditions: in vivo
[9] = Cmax in rat at 2 mg/kg, po; type: ADME, organism-based; design: dose 2 mg/kg, route oral; conditions: in vivo
hERG (KCNH2) [10] = target: T1, hERG (KCNH2); assay: Displacement of [35S]-labeled MK499 from hERG at 1 uM; conditions: probe [35S]-MK499
Liver microsomes = assay: as §2; type: ADME; conditions: microsomes, 1 h
[11] = (§5) Cmax in rat at 3 mg/kg, po; type: ADME, organism-based; design: dose 3 mg/kg, route oral; conditions: in vivo
Rattus norvegicus [12] = assay: AUC in rat at 3 mg/kg, po; type: ADME, organism-based, Plasma; design: dose 3 mg/kg, route oral; conditions: in vivo
[13] = target: Voltage-gated inwardly rectifying potassium channel KCNH2 (Homo sapiens, UniProt Q12809); assay: as §1; conditions: 10 µM
Sequence of Voltage-gated inwardly rectifying potassium channel KCNH2 (Q12809 whole entry): as above

Rattus norvegicus [14] = assay: as §3; type: ADME, organism-based; conditions: in vivo
Rattus norvegicus [15] = assay: as §4; type: ADME, organism-based; design: dose 1 mg/kg, route intravenous; conditions: in vivo
Rattus norvegicus [16] = assay: as §5; type: ADME, organism-based; design: dose 3 mg/kg, route oral; conditions: in vivo

Sequence of Sodium channel protein type 9 subunit alpha (Q15858 whole entry): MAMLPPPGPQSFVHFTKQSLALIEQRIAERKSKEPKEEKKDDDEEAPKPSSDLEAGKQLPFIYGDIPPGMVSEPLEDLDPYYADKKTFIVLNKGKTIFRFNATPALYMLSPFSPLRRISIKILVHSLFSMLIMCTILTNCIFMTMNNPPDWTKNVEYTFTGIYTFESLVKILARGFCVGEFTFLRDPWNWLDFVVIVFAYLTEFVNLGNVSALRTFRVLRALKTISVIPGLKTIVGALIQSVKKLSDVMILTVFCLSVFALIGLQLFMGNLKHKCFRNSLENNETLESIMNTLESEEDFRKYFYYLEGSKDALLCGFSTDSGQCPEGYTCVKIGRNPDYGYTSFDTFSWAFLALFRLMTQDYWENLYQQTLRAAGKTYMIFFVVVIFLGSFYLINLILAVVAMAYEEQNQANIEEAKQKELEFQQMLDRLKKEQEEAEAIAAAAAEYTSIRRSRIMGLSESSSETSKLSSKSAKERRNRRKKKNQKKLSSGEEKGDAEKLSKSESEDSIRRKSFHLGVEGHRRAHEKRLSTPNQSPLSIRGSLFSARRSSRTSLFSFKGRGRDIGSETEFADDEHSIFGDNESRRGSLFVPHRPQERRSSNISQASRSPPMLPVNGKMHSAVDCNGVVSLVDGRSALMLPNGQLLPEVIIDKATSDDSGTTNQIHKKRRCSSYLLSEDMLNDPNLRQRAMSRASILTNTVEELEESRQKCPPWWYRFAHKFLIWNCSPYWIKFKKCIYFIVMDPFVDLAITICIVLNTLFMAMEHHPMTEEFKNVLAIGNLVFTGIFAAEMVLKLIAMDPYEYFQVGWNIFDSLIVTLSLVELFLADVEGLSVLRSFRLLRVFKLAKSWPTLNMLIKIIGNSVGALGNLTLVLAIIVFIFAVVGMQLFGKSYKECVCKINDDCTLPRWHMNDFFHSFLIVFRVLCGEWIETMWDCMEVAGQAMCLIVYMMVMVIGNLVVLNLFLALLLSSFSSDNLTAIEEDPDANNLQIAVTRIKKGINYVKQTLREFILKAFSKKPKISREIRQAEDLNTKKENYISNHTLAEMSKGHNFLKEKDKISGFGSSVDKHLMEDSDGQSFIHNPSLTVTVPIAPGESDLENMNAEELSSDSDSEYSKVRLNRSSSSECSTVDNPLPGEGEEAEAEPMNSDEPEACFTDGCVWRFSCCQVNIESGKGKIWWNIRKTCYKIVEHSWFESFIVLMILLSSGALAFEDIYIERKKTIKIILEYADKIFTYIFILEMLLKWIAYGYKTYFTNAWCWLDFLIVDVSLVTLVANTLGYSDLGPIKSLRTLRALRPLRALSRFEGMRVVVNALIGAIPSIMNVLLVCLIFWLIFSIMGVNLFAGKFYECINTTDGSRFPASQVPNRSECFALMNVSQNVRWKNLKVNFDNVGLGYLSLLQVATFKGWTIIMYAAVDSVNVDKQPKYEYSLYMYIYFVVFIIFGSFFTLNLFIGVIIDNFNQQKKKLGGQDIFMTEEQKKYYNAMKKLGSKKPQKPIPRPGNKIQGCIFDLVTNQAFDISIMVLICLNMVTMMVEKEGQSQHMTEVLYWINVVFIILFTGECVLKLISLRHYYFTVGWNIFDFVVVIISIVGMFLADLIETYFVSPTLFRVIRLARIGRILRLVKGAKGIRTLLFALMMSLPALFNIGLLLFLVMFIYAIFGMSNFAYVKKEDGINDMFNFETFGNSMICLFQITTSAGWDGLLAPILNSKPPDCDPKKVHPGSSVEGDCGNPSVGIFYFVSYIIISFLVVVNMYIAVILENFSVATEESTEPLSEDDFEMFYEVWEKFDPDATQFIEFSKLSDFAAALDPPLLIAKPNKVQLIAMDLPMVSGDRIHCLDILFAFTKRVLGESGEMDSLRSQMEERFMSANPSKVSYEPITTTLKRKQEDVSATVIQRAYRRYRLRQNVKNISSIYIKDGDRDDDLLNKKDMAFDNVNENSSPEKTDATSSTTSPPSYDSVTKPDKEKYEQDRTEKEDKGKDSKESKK

Structure (SMILES)	pIC50 [1]	inhibition at 10 µM (hERG (KCNH2) [2]) [%]	further results
O=S(=O)(NC[C@@H]1CCC[C@H]1C(O)CCc1ccccc1)c1cc(Cl)cc(Cl)c1 (relative stereo)	< 5.52	90	–
O=C(NCc1cc(Cl)cc(Cl)c1)[C@@H]1CCC[C@H]1C(O)CCc1ccc(OC(F)(F)F)cc1 (relative stereo)	6.06	93	–
CN(Cc1ccccc1)C(=O)[C@@H]1CCC[C@H]1C(=O)NCc1ccc(OC(F)(F)F)cc1 (relative stereo)	5.83	–	–
O=C(NCc1ccccc1)[C@@H]1CCC[C@H]1C(O)CCc1ccccc1 (relative stereo)	< 5.52	–	–
OC(CCc1ccccc1)[C@@H]1CCC[C@H]1OCCc1ccc(OC(F)(F)F)cc1 (relative stereo)	< 5.52	70	–
OC(CCc1ccccc1)[C@@H]1CCC[C@H]1OCCc1cc(Cl)cc(Cl)c1 (relative stereo)	< 5.52	40	–
O=C(NC[C@@H]1CCC[C@H]1C(O)CCc1ccccc1)c1cc(Cl)cc(Cl)c1 (relative stereo)	< 5.52	79	–
COc1ccc(CCC(O)[C@@H]2CCC[C@H]2C(=O)NCc2cc(Cl)cc(Cl)c2)cc1 (relative stereo)	5.92	70	–
O=C(NCc1cc(Cl)cc(Cl)c1)[C@@H]1CCC[C@H]1C(O)CCc1ccccc1OC(F)(F)F (relative stereo)	5.94	73	–
O=C(NCc1cc(Cl)cc(Cl)c1)[C@@H]1CCC[C@H]1C(O)CCc1ccccc1 (relative stereo)	6.01	91	–
CS(=O)(=O)c1ccc(CCC(O)[C@@H]2CCC[C@H]2C(=O)NCc2ccc(OC(F)(F)F)cc2)cc1 (relative stereo)	< 5.52	–	–
OC(CCc1ccccc1)[C@@H]1CCC[C@H]1COCc1cc(Cl)cc(Cl)c1 (relative stereo)	5.95	59	–
OC(CCc1ccccc1)[C@@H]1CCC[C@H]1COCc1ccc(OC(F)(F)F)cc1 (relative stereo)	6.09	65	–
O=C(NCc1ccccc1)[C@@H]1CCC[C@H]1C(O)CCc1ccc(OC(F)(F)F)cc1 (stereo in doubt; 13)	6.19	–	Stability (Liver microsomes): 13%; Efficacy (Rattus norvegicus [5]): 25%; Cmax [11]: 1900 nM; AUC (Rattus norvegicus [12]): 5.3 µM·h; Inhibition [13]: 52%; F (Rattus norvegicus [14]): 40%; T1/2 (Rattus norvegicus [15]): 1.6 h

Second part, led by results:

pIC50 [1]	Structure (SMILES)	inhibition at 10 µM (hERG (KCNH2) [2]) [%]	further results
6.36	O=C(NCc1ccccc1C(F)(F)F)[C@@H]1CCC[C@H]1C(O)CCc1cccc(OC(F)(F)F)c1 (relative stereo)	78	–
6.64	O=C(NCc1ccccc1)[C@@H]1CCC[C@H]1C(O)CCc1cccc(OC(F)(F)F)c1 (relative stereo)	89	–
6.20	O=S(=O)(NC[C@@H]1CCC[C@H]1C(O)CCc1ccccc1)c1ccc(OC(F)(F)F)cc1 (relative stereo)	90	–
6.49	O=C(NCc1ccccc1)[C@@H]1CCC[C@H]1C(O)CCc1ccccc1OC(F)(F)F (relative stereo)	92	–
6.54	CN(Cc1ccc(-c2ccccc2S(N)(=O)=O)cc1)C(=O)[C@@H]1CCC[C@H]1C(=O)NCc1ccc(OC(F)(F)F)cc1 (relative stereo)	54	AUC (Rattus norvegicus [3]): 1.8 µM·h; remaining at 1 h [4]: 4%; Efficacy (Rattus norvegicus [5]): 43%; clearance [6]: 14 mL/min/kg; bioavailability [7]: 44%; half-life [8]: 1 h; Cmax [9]: 1000 nM
6.48	O=C(NC[C@@H]1CCC[C@H]1C(O)CCc1ccccc1)c1ccc(OC(F)(F)F)cc1 (relative stereo)	84	inhibition at 1 µM (hERG (KCNH2) [10]): 45%
6.36	O=C(NCc1cc(Cl)cc(Cl)c1)[C@@H]1CCC[C@H]1C(O)CCc1cccc(OC(F)(F)F)c1 (relative stereo)	87	–
6.28	O=C(NCc1ccccc1)[C@@H]1CCC[C@H]1C(O)CCc1ccc(OC(F)(F)F)cc1 (stereo in doubt; 13A)	–	Inhibition [13]: 68%
6.44	O=C(NCc1ccccc1)[C@@H]1CCC[C@H]1C(O)CCc1ccc(OC(F)(F)F)cc1 (stereo in doubt; 13B)	60	Stability (Liver microsomes): 49%; Efficacy (Rattus norvegicus [5]): 31%; Cmax (Rattus norvegicus [16]): 2300 nM; clearance [6]: 9 mL/min/kg; AUC (Rattus norvegicus [12]): 9 µM·h; F (Rattus norvegicus [14]): 65%; half-life [8]: 1.6 h
